In this assay the target is T1, Aromatase (Homo sapiens, UniProt P11511).
T1 sequence (P11511 whole entry): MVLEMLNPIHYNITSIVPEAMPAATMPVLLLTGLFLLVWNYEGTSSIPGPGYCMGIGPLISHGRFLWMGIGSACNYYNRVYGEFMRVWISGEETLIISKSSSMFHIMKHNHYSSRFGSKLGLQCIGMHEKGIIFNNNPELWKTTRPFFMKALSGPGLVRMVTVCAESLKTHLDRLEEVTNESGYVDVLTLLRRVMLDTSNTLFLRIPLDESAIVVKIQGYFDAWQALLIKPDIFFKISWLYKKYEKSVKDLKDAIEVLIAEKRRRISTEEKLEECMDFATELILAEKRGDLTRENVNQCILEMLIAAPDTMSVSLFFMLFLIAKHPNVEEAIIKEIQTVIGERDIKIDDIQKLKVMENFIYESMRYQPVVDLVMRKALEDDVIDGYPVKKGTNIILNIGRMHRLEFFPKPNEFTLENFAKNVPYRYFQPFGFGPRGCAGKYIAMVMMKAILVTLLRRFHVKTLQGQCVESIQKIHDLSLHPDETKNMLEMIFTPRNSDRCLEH
In words: Inhibition of aromatase in human SKBR3 cells by tritiated water release assay. A digest of the protocol:
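Subconfluent SK-BR-3 cells were switched to defined DMEM/F12 (human albumin, transferrin, insulin) and treated 24 h at five concentrations in triplicate (0.1% DMSO vehicle). They were then incubated 3 h with 100 nM [1β-3H]-androstenedione. TCA-precipitated medium was chloroform-extracted and charcoal-treated, and 3H2O counted as pmol/h/10^6 cells, normalized by DNA assay. IC50 was taken from sigmoidal dose–response fits.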

One may read the IC50 as the concentration that inhibits the measured activity by half. `COc1cc([N+](=O)[O-])ccc1N(C)S(C)(=O)=O` [N-methyl-N-(2-methoxy-4-nitrophenyl)methanesulfonamide]: the IC50 was above 25 µM.

`COc1cc([N+](=O)[O-])ccc1NS(C)(=O)=O` [N-(2-methoxy-4-nitrophenyl)methanesulfonamide] yielded an IC50 above 25 µM.
